We go through 25 molecules from ChEMBL document CHEMBL1955828, “Anti-mycobacterial activities of some cationic and anionic calix[4]arene derivatives” (Bioorg Med Chem, 2012).

Data set [1] deals with Mycobacterium tuberculosis. Description: Antimycobacterial activity against Mycobacterium tuberculosis H37Rv at 10 uM after 6 days by MTT assay. In kind it is functional. The settings on record: 144 h, read-out: GI. In general terms: Tetrazolium dyes change colour on reduction, which living cells bring about.
Data set [2] deals with Mycobacterium tuberculosis. Description: Antimycobacterial activity against Mycobacterium tuberculosis H37Rv after 6 days by MTT assay. In kind it is functional, organism-based. The settings on record: 144 h. In a few lines: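 Twofold serial compound dilutions in Middlebrook 7H9 broth were inoculated with bacterial suspension in 7H9 (H37Rv, or INH-resistant MYC5165) and incubated 6 days. MTT (1 mg/mL) was then added, followed by 1 more day of incubation, solubilisation buffer, and OD read at 570 nm. MIC was the lowest concentration inhibiting growth relative to untreated bacilli, and IC50 was also determined.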

Data set [3] has as its system Mycobacterium tuberculosis. The data set can be described thus: Antimycobacterial activity against Mycobacterium tuberculosis H37Rv at 1 uM after 6 days by MTT assay. Format: functional. To be noted: 144 h, read-out: GI.
The subject of data set [4] is Enterococcus faecalis. The data set can be described thus: Antibacterial activity against Enterococcus faecalis ATCC 29212 by microdilution method. Format: functional. A general note: Dilution methods test growth across graded concentrations, often in twofold steps.
The test system of data set [5] is Escherichia coli. Description: Antibacterial activity against Escherichia coli ATCC 25922 by microdilution method. Format: functional.
The nature of data set [6]: Cytotoxicity against human MRC5 cells by MTT assay. In kind it is cell-based.
Data set [7] relates to Pseudomonas aeruginosa. Description: Antibacterial activity against Pseudomonas aeruginosa ATCC 27853 by microdilution method. In kind it is functional.
In data set [8] the test system is Staphylococcus aureus. The data set can be described thus: Antibacterial activity against Staphylococcus aureus ATCC 25923 by microdilution method. In kind it is functional.

Converted amounts (≈) assume the structure as drawn. Bounds are passed on as bounds.

For the molecule `CC[C@@H](CO)NCCN[C@@H](CC)CO` [ETHAMBUTOL], the inhibition of growth at 10 µM in data set [1] came to 65%. Also, inhibition of growth in data set [2] (MIC) required 9.8 µM (≈ 2 µg/mL).
Regarding `Cc1ccc(-c2ccc(COc3c4cc(CCN)cc3Cc3cc(CCN)cc(c3O)Cc3cc(CCN)cc(c3OCc3ccc(-c5ccc(C)cn5)nc3)Cc3cc(CCN)cc(c3O)C4)cn2)nc1`, in data set [1], the inhibition of growth at 10 µM amounted to 81%. Further, in data set [2], the IC50 (as a rule, the point on the concentration scale where inhibition reaches its midpoint) amounted to 200 nM and 0.8 µM (≈ 0.769 µg/mL) was the least that counted as inhibitory (MIC). Besides, the inhibition of growth at 1 µM in data set [3] turned out to be 63%.
As to `Cc1cccc(-c2cccc(COc3c4cc(S(=O)(=O)O)cc3Cc3cc(S(=O)(=O)O)cc(c3O)Cc3cc(S(=O)(=O)O)cc(c3OCc3cccc(-c5cccc(C)n5)n3)Cc3cc(S(=O)(=O)O)cc(c3O)C4)n2)n1`, the MIC (in general, the lowest concentration that inhibits growth of the organism) in data set [2] is above 50 µM.
Regarding `N=C(N)NCCc1cc2c(O)c(c1)Cc1cc(CCNC(=N)N)cc(c1O)Cc1cc(CCNC(=N)N)cc(c1O)Cc1cc(CCNC(=N)N)cc(c1O)C2.O=C(O)C(F)(F)F`, the MIC in data set [4] was 4 µg/mL; in data set [5], 4 µg/mL; in data set [7], 4 µg/mL; in data set [2], 0.8 µM; in data set [8] it was 4 µg/mL. Moreover, the CC50 – broadly, the concentration giving 50% cytotoxicity – in data set [6] was found to be 256 µg/mL. In addition, the inhibition of growth at 10 µM in data set [1] was determined as 97%. In data set [2], this molecule showed a 50% inhibitory concentration (IC50) of 250 nM. In addition, the inhibition of growth at 1 µM in data set [3] was 73%.
In data set [2], `NNC(=O)c1ccncc1` [ISONIAZID] displayed an MIC of 0.6 µM (≈ 0.0823 µg/mL).
As for `Cc1cccc(-c2cccc(COc3c4cc(CCN)cc3Cc3cc(CCN)cc(c3O)Cc3cc(CCN)cc(c3OCc3cccc(-c5cccc(C)n5)n3)Cc3cc(CCN)cc(c3O)C4)n2)n1`, the inhibition of growth at 10 µM in data set [1] stood at 0%. Also, the inhibition of growth at 1 µM in data set [3] came to 7%.
In turn, `c1ccc(-c2ccccn2)nc1` [DIPYRIDYL] registered a minimal inhibitory concentration (MIC) in data set [2] of 160 µM (≈ 25 µg/mL).
Consider `O=S(=O)(O)c1cc2c(O)c(c1)Cc1cc(S(=O)(=O)O)cc(c1O)Cc1cc(S(=O)(=O)O)cc(c1O)Cc1cc(S(=O)(=O)O)cc(c1O)C2`, for which the inhibition of growth at 10 µM in data set [1] is 0%. Besides, the inhibition of growth at 1 µM in data set [3] worked out at 0%.
For `O=C(O)c1cn(C2CC2)c2cc(N3CCNCC3)c(F)cc2c1=O` [CIPROFLOXACIN], in data set [2], it took 2.5 µM (≈ 0.828 µg/mL) to inhibit growth (MIC).
For `Cc1csc(-c2nc(COc3c4cc(S(=O)(=O)O)cc3Cc3cc(S(=O)(=O)O)cc(c3O)Cc3cc(S(=O)(=O)O)cc(c3OCc3csc(-c5nc(C)cs5)n3)Cc3cc(S(=O)(=O)O)cc(c3O)C4)cs2)n1`, the MIC in data set [2] is above 50 µM.
`CN[C@@H]1[C@H](O[C@H]2[C@H](O[C@H]3[C@H](O)[C@@H](O)[C@H](N=C(N)N)[C@@H](O)[C@@H]3N=C(N)N)O[C@@H](C)[C@]2(O)C=O)O[C@@H](CO)[C@H](O)[C@H]1O` [STREPTOMYCIN]: the MIC in data set [2] came to 0.7 µM (≈ 0.407 µg/mL).
Same read-out and setting: the figure for `Cc1ccnc(-c2cc(C)ccn2)c1` is 136 µM (≈ 25 µg/mL).
Regarding `Cc1csc(-c2nc(COc3c4cc(CCNC(=N)N)cc3Cc3cc(CCNC(=N)N)cc(c3O)Cc3cc(CCNC(=N)N)cc(c3OCc3csc(-c5nc(C)cs5)n3)Cc3cc(CCNC(=N)N)cc(c3O)C4)cs2)n1.O=C(O)C(F)(F)F`, the MIC in data set [4] amounted to 4 µg/mL; in data set [5], 4 µg/mL; in data set [7], 4 µg/mL; in data set [2], 1.6 µM; in data set [8] it was 4 µg/mL. Further, the CC50 in data set [6] came out at 16 µg/mL. The inhibition of growth at 10 µM in data set [1] worked out at 90%. Moreover, the concentration for half-maximal inhibition (IC50) in data set [2] came to 400 nM. Besides, the inhibition of growth at 1 µM in data set [3] came to 54%.
Turning to `Cc1csc(-c2nc(COc3c4cc(CC(=O)O)cc3Cc3cc(CC(=O)O)cc(c3O)Cc3cc(CC(=O)O)cc(c3OCc3csc(-c5nc(C)cs5)n3)Cc3cc(CC(=O)O)cc(c3O)C4)cs2)n1`, in data set [2], the minimal inhibitory concentration (MIC) was above 50 µM.
With `Cc1csc(-c2nc(COc3c4cc(CP(=O)(O)O)cc3Cc3cc(CP(=O)(O)O)cc(c3O)Cc3cc(CP(=O)(O)O)cc(c3OCc3csc(-c5nc(C)cs5)n3)Cc3cc(CP(=O)(O)O)cc(c3O)C4)cs2)n1`, the MIC in data set [2] turned out to be 50 µM (≈ 59.5 µg/mL).
On to `O=C(O)Cc1cc2c(O)c(c1)Cc1cc(CC(=O)O)cc(c1O)Cc1cc(CC(=O)O)cc(c1O)Cc1cc(CC(=O)O)cc(c1O)C2`, for which the inhibition of growth at 10 µM in data set [1] is 7%. In addition, in data set [3], the inhibition of growth at 1 µM is 0%.
On to `Cc1cccc(-c2cccc(COc3c4cc(CC(=O)O)cc3Cc3cc(CC(=O)O)cc(c3O)Cc3cc(CC(=O)O)cc(c3OCc3cccc(-c5cccc(C)n5)n3)Cc3cc(CC(=O)O)cc(c3O)C4)n2)n1`, for which, in data set [2], the MIC was above 50 µM.
With `Cc1ccc(-c2ccc(COc3c4cc(CCNC(=N)N)cc3Cc3cc(CCNC(=N)N)cc(c3O)Cc3cc(CCNC(=N)N)cc(c3OCc3ccc(-c5ccc(C)cn5)nc3)Cc3cc(CCNC(=N)N)cc(c3O)C4)cn2)nc1.O=C(O)C(F)(F)F`, the minimum inhibitory concentration (MIC) in data set [4] stood at 4 µg/mL; in data set [5] it was 4 µg/mL; in data set [7], 4 µg/mL; in data set [2], 0.8 µM; in data set [8], 4 µg/mL. In data set [6], this molecule gave a cytotoxic concentration (CC50) of 128 µg/mL. In addition, in data set [1], the inhibition of growth at 10 µM amounted to 98%. In data set [2], this molecule had a half-inhibitory concentration (IC50) of 50 nM. Also, in data set [3], the inhibition of growth at 1 µM is 62%.
On to `O=P(O)(O)Cc1cc2c(O)c(c1)Cc1cc(CP(=O)(O)O)cc(c1O)Cc1cc(CP(=O)(O)O)cc(c1O)Cc1cc(CP(=O)(O)O)cc(c1O)C2`, for which, in data set [1], the inhibition of growth at 10 µM was 5%. In data set [3], the inhibition of growth at 1 µM was 0%.
For the molecule `NCCc1cc2c(O)c(c1)Cc1cc(CCN)cc(c1O)Cc1cc(CCN)cc(c1O)Cc1cc(CCN)cc(c1O)C2`, in data set [1], the inhibition of growth at 10 µM turned out to be 76%. In data set [2], it took 400 nM to reach half-maximal inhibition (IC50) and inhibition of growth (MIC) required 3.2 µM (≈ 1.91 µg/mL). In addition, the inhibition of growth at 1 µM in data set [3] was determined as 27%.
In data set [2], `CCc1cc(C(N)=S)ccn1` [ETHIONAMIDE] yielded an MIC of 9 µM (≈ 1.5 µg/mL).
Still for that read-out and setting: the figure for `CO[C@H]1/C=C/O[C@@]2(C)Oc3c(C)c(O)c4c(O)c(c(/C=N/N5CCN(C)CC5)c(O)c4c3C2=O)NC(=O)/C(C)=C\C=C\[C@H](C)[C@H](O)[C@@H](C)[C@@H](O)[C@@H](C)[C@H](OC(C)=O)[C@@H]1C` [RIFAMPIN] is 0.24 µM (≈ 0.198 µg/mL).
`Cc1cccc(-c2cccc(COc3c4cc(CCNC(=N)N)cc3Cc3cc(CCNC(=N)N)cc(c3O)Cc3cc(CCNC(=N)N)cc(c3OCc3cccc(-c5cccc(C)n5)n3)Cc3cc(CCNC(=N)N)cc(c3O)C4)n2)n1.O=C(O)C(F)(F)F`: the MIC in data set [4], in data set [5], in data set [7] and in data set [8] was 4 µg/mL in each case. Further, the inhibition of growth at 10 µM in data set [1] was 10%. In addition, the inhibition of growth at 1 µM in data set [3] amounted to 7%.
In data set [2], `Cc1cccc(-c2cccc(COc3c4cc(CP(=O)(O)O)cc3Cc3cc(CP(=O)(O)O)cc(c3O)Cc3cc(CP(=O)(O)O)cc(c3OCc3cccc(-c5cccc(C)n5)n3)Cc3cc(CP(=O)(O)O)cc(c3O)C4)n2)n1` gave a concentration for half-maximal inhibition (IC50) of 12400 nM and a minimal inhibitory concentration (MIC) of 50 µM (≈ 58.2 µg/mL).
As for `Cc1csc(-c2nc(COc3c4cc(CCN)cc3Cc3cc(CCN)cc(c3O)Cc3cc(CCN)cc(c3OCc3csc(-c5nc(C)cs5)n3)Cc3cc(CCN)cc(c3O)C4)cs2)n1`, the inhibition of growth at 10 µM in data set [1] amounted to 19%. The inhibition of growth at 1 µM in data set [3] is 25%.
